Assay results gathered from unrelated publications.
Compare with care: the assays were run in different laboratories.
KIT: Mast/stem cell growth factor receptor Kit (KIT, Homo sapiens, UniProt P10721)
KIT D816V: Mast/stem cell growth factor receptor Kit (KIT, Homo sapiens, UniProt P10721, D816V)
KIT V559D: Mast/stem cell growth factor receptor Kit (KIT, Homo sapiens, UniProt P10721, V559D)

| target | effect on | mode | method | tested at | endpoint | value | Structure (SMILES) |
| --- | --- | --- | --- | --- | --- | --- | --- |
| Mast/stem cell growth factor receptor Kit (KIT, Homo sapiens, UniProt P10721, L576P) | binding | – | competition with immobilised ligand | 0.5 µM | remaining binding | 87% | CCCCC(=O)Nc1ccc(-c2ccc3ncn(CCC)c(=O)c3c2)cn1 |
| KIT | binding | – | – | 1 µM | remaining binding | 111% | COc1ccc2oc(-c3ccc4nc(N)oc4c3)c/c(=N\c3ccccc3NC(=O)CCN)c2c1 |
| KIT D816V | binding | – | – | 1 µM | remaining binding | 23% | CN1CCN(C(=O)c2ccc(NC(=O)Nc3ccc(N(C)c4ccnc(Nc5ccc(CS(C)(=O)=O)cc5)n4)cc3)cc2)CC1 |
| Mast/stem cell growth factor receptor Kit (KIT, Homo sapiens, UniProt P10721, T670I/V559D) | cell-free assay | – | competition with immobilised ligand | 25 µM | remaining binding | 57% | N#Cc1ccc(NC(=O)Nc2ccccc2)cc1 |
| KIT | cell-free assay | – | – | 1 µM | remaining signal | 73% | C#Cc1cnc(Nc2ccnc(CO)c2)nc1Nc1ccccc1S(C)(=O)=NC#N (stereo not drawn) |
| KIT D816V | enzyme activity | inhibitor | – | 1 µM | inhibition | 96% | CO[C@@H]1[C@H](N(C)C(=O)c2ccccc2)C[C@H]2O[C@]1(C)n1c3ccccc3c3c4c(c5c6ccccc6n2c5c31)C(=O)NC4 |
| KIT D816V | cell-free assay | – | – | 1 µM | remaining signal | 3.6% | C[C@H]1CC[C@H](n2c3cnccc3c3cnc(Nc4ccc5c(n4)CCN(C(=O)CO)C5)nc32)CC1 |
| KIT V559D | binding | – | – | 0.1 µM | remaining binding | 3.7% | C1=C/COCc2cc(ccc2OCCN2CCCC2)Nc2nccc(n2)-c2cccc(c2)COC/1 |
| KIT | enzyme activity | inhibitor | – | 1 µM | inhibition | 17% | C=CC(=O)N1CCC([C@@H]2CCNc3c(C(N)=O)c(-c4ccc(Oc5ccccc5)cc4)nn32)CC1 |
| KIT V559D | binding | – | – | 1 µM | remaining binding | 9% | COc1ccc2[nH]c3c4[nH]c5ccc(OC)cc5c4c4c(c3c2c1)C(=O)NC4=O |
| Mast/stem cell growth factor receptor Kit (KIT, Homo sapiens, UniProt P10721, V559D/V654A) | enzyme activity | inhibitor | – | 1 µM | inhibition | 0% | CC#CC(=O)N1CCC[C@H]1c1nc(-c2ccc(C(=O)Nc3ccccn3)cc2)c2c(N)nccn12 |
| Mast/stem cell growth factor receptor Kit (KIT, Homo sapiens, UniProt P10721, D816H) | binding | – | – | 1 µM | remaining binding | 99% | Cc1ccc(NC(=O)c2ccnc(C(F)(F)F)c2)cc1-c1cc(OCCO)nc(N2CCOCC2)c1 |
